Data: ChEMBL document CHEMBL3400116, “Synthesis and activities towards resistant cancer cells of sulfone and sulfoxide griseofulvin derivatives” (Bioorg Med Chem Lett, 2015)

Legend:
[1] = Antiproliferative activity against exponentially growing adherent human SCC114 cells assessed as inhibition of cell proliferation after 72 hrs by luminescence detection based ATPlite assay; format: functional; conditions: SCC114, 72 h
In short: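 SCC-114 cells seeded at 10^3 cells/well in 96-well plates and left to grow exponentially as adherent cultures. After 72 h exposure at 37 °C in 5% CO2, viability was read by ATPlite luminescence of ATP from viable cells. IC50 came from nonlinear regression with a sigmoidal dose-response and variable Hill slope.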

HCC1937 [2] = experiment: Antiproliferative activity against exponentially growing adherent human HCC1937 cells assessed as inhibition of cell proliferation after 48 hrs by luminescence detection based ATPlite assay; conditions: HCC1937, 48 h
HCC1937 [3] = experiment: Antiproliferative activity against exponentially growing adherent human HCC1937 cells assessed as inhibition of cell proliferation at 10 uM after 48 hrs by luminescence detection based ATPlite assay; conditions: HCC1937, 48 h

SMILES	IC50 [1] [nM]	IC50 (HCC1937 [2]) [nM]	inhibition at 10 µM (HCC1937 [3]) [%]
COc1cc(OC)c2c(c1Cl)O[C@]1(C2=O)C(SCCN(C)C)=CC(=O)C[C@H]1C	1450	> 10000	0
COc1cc(OC)c2c(c1Cl)O[C@]1(C2=O)C(S(=O)(=O)Cc2ccccc2)=CC(=O)C[C@H]1C	400	1400	–
COc1cc(OC)c2c(c1Cl)O[C@]1(C2=O)C(S(=O)(=O)CCN(C)C)=CC(=O)C[C@H]1C	2800	5900	–
COc1cc(OC)c2c(c1Cl)O[C@]1(C2=O)C(S(=O)(=O)c2ccccc2)=CC(=O)C[C@H]1C	1000	1600	–
COc1cc(OC)c2c(c1Cl)O[C@]1(C2=O)C(S(C)(=O)=O)=CC(=O)C[C@H]1C	1900	> 10000	40
COc1cc(OC)c2c(c1Cl)O[C@@]1(C=C([S+]([O-])Cc3ccccc3)C(=O)C[C@H]1C)C2=O (some centres undefined)	20	–	–
COc1cc(OC)c2c(c1Cl)O[C@@]1(C=C([S+]([O-])c3ccccc3)C(=O)C[C@H]1C)C2=O (some centres undefined)	250	400	–
COc1cc(OC)c2c(c1Cl)O[C@@]1(C=C(S(=O)(=O)Cc3ccccc3)C(=O)C[C@H]1C)C2=O	–	900	–
COc1cc(OC)c2c(c1Cl)O[C@@]1(C=C(S(=O)(=O)c3ccccc3)C(=O)C[C@H]1C)C2=O	400	700	–
COc1cc(OC)c2c(c1Cl)O[C@]1(C2=O)C(SCc2ccccc2)=CC(=O)C[C@H]1C	–	> 10000	–
COc1cc(OC)c2c(c1Cl)O[C@]1(C2=O)C(OCc2ccccc2)=CC(=O)C[C@H]1C	980	> 10000	0
COC1=CC(=O)C[C@@H](C)[C@]12Oc1c(Cl)c(OC)cc(OC)c1C2=O [GRISEOFULVIN]	6400	> 10000	0
CC(=O)O[C@H]1C(=O)[C@@]2(C)[C@H]([C@H](OC(=O)c3ccccc3)[C@]3(O)C[C@H](OC(=O)[C@H](O)[C@@H](NC(=O)c4ccccc4)c4ccccc4)C(C)=C1C3(C)C)[C@]1(OC(C)=O)CO[C@@H]1C[C@@H]2O [PACLITAXEL]	0.3	> 10000	0
C/C(=C\c1csc(C)n1)[C@@H]1C[C@@H]2O[C@]2(C)CCC[C@H](C)[C@H](O)[C@@H](C)C(=O)C(C)(C)[C@@H](O)CC(=O)O1 [PATUPILONE]	0.17	> 10000	0
CCC1=C[C@@H]2CN(C1)Cc1c([nH]c3ccccc13)[C@@](C(=O)OC)(c1cc3c(cc1OC)N(C)[C@H]1[C@@](O)(C(=O)OC)[C@H](OC(C)=O)[C@]4(CC)C=CCN5CC[C@]31[C@@H]54)C2 [VINORELBINE]	0.07	> 10000	0
